# Source: PubChem
# Rows were chosen to be rich in hits. Some 5.8% of all compounds tested hit in one or more screens of this group.
# Pf Dd2 inh – P. falciparum Dd2 growth inhibitors, primary screen, SYBR Green fluorescence, single dose replicates; 72 h; active compounds read low; activity change, % at 10 µM; AID 1159554, 2015; 94,000 tested, 2.3% active; in the data active = activity change below about -80%
# IDH1 mut inh – inhibitors of IDH1 R132H reductase, primary screen, biochemical, plate reader, single point | Isocitrate dehydrogenase [NADP] cytoplasmic (Homo sapiens), O75874 | diaphorase/resazurin fluorescence, 60 min | inhibition, % at 10 µM | 70,000 tested, 0.18% active | AID 624101, 2012; in the data active = inhibition above about 34%;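 also: 0% = DMSO and 100% = no enzyme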
# GASC1 inh – inhibitors of GASC-1 (KDM4C) histone demethylase, primary screen, biochemical, single concentration HTS; inhibition, % at 12.5 µM; Lysine-specific demethylase 4C (Homo sapiens), Q9H3R0; GST-KDM4C 2-372, H3K9me3 peptide, LANCE TR-FRET; 96,000 tested, 0.15% active;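 active = mean replicate inhibition above about 25%, with at least 55% of replicates also reaching it, limit read from the data, passing the limit was not always enough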
# Target sequence (Q9H3R0 2-372 limits assumed): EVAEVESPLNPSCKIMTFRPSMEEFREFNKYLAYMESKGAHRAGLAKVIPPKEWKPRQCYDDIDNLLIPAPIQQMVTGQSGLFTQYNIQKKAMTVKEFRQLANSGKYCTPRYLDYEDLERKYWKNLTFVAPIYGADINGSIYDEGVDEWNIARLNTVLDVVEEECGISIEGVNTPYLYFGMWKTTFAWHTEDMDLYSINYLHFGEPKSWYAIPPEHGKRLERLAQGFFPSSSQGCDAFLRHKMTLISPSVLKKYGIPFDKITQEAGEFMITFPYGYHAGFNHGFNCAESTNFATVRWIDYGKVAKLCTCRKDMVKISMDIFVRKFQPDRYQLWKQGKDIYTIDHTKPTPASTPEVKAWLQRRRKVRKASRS
#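 Test system – GST-tagged GASC-1 (JMJD2C) catalytic fragment, aa 2-372 · Medium – HEPES buffer, pH 7.5, plus ascorbate · Reagent – H3K9me3 peptide with Fe(II)/2OG · Compound – one test concentration per compound · Timing – 30 min reaction, 60 min detection, RT · Technique – TR-FRET with Eu antibody and ULight streptavidin, EDTA stop · Read-out basis – inhibition from TR-FRET ratio decrease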
# Tcruzi prolif – T. cruzi intracellular proliferation inhibitors, primary screen, cell-based, beta-gal Tulahuen parasites, NIH3T3 host, luminescence | T. cruzi beta-gal in NIH3T3, GalScreen luminescence, 90 h | inhibition, % at 8.34 µM | 77,000 tested, 5.9% active | AID 624255, 2012;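 active = mean inhibition above about 93%, with at least 55% of replicates each passing it, limit read from the data, passing the limit was not always enough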
# Starred values were filed as active, the others as inactive; . = not tested or not shown.
SMILES,Pf Dd2 inh,IDH1 mut inh,GASC1 inh,Tcruzi prolif
C[C@@H]1CN([C@@H](C)CO)C(=O)Cc2cc(NC(=O)Nc3ccc(F)cc3)ccc2O[C@H]1CN(C)Cc1ccccc1,-85*,0,0,59
C[C@H](CO)N1C[C@H](C)[C@@H](CN(C)C)OCc2cnnn2CCCC1=O,12,-1,-1,-9
CCCC(=O)Nc1ccc2c(c1)C(=O)N(C)[C@@H]1CC[C@H](CC(=O)NCc3ccccc3)O[C@@H]1CO2,-12,.,0,18
Cc1ccc(S(=O)(=O)N2C[C@H](O)COC[C@H]3O[C@@H](CC(=O)NCc4ccc(Cl)c(Cl)c4)CC[C@@H]32)cc1,-11,.,2,57
CN(C)CC(=O)N1CCCCN2[C@H](CO)[C@@H](c3ccc(/C=C/c4ccccc4)cc3)[C@@H]2C1,-17,.,-2,-21
C[C@H](CO)N1C[C@H](C)[C@@H](CN(C)C(=O)Nc2ccc3c(c2)OCO3)OCCCC[C@H](C)Oc2ccc(NC(=O)NC3CCCCC3)cc2C1=O,-30,8,-1,67
C[C@@H]1CN([C@@H](C)CO)C(=O)c2cccc(NC(=O)C3CC3)c2O[C@@H]1CN(C)C(=O)Nc1ccc2c(c1)OCO2,-83*,-1,-3,19
C[C@H](CO)N1C[C@H](C)[C@H](CN(C)S(=O)(=O)c2cccs2)Oc2ccc(NC(=O)Cc3cn(C)c4ccccc34)cc2C1=O,-86*,-1,-1,88
COc1ccc(S(=O)(=O)Nc2ccc3c(c2)C(=O)N([C@H](C)CO)C[C@@H](C)[C@@H](CN(C)S(=O)(=O)c2ccc(C)cc2)OCCCC[C@H](C)O3)cc1,-81*,.,1,.
C[C@H](CO)N1C[C@H](C)[C@H](CN(C)Cc2ccc(C(=O)Nc3ccccc3N)cc2)Oc2ccc(NC(=O)Nc3ccc(C(F)(F)F)cc3)cc2C1=O,-80*,0,0,.
CO[C@@H]1CN(C)C(=O)c2ccc(NC(=O)c3cc(C)on3)cc2OC[C@@H](C)N(S(=O)(=O)c2cccc(C)c2)C[C@H]1C,-86*,0,0,.
C[C@@H]1CN([C@@H](C)CO)C(=O)c2cccc(NC(=O)C3CC3)c2O[C@@H]1CN(C)Cc1ccc(C(=O)Nc2ccccc2N)cc1,-14,.,3,76
CC(C)NC(=O)Nc1cccc2c1O[C@H](CN(C)C(=O)Nc1ccc(C(F)(F)F)cc1)[C@H](C)CN([C@@H](C)CO)C2=O,-85*,.,-2,4
C[C@@H]1CN([C@@H](C)CO)C(=O)c2cccc(NC(=O)C3CCOCC3)c2O[C@H]1CN(C)Cc1ccc(-c2ccccc2)cc1,-84*,.,2,56
COc1ccc2c3c([nH]c2c1)[C@H](CO)N(Cc1cc(F)ccc1F)CC31CCN(C(=O)CN(C)C)CC1,-81*,.,1,.
C/C=C/c1ccc2c(c1)[C@H]1[C@H](CCN1C(=O)c1ccc(F)cc1)[C@H](CO)N2,-89*,.,0,.
C[C@H](CO)N1C[C@H](C)[C@@H](CN(C)Cc2ccc(Oc3ccccc3)cc2)Oc2ccc(NS(=O)(=O)c3cn(C)cn3)cc2CC1=O,-90*,1,0,-74
COc1ccc(CN(C)C[C@H]2OCCCC[C@H](C)Oc3ccc(NC(=O)Nc4ccccc4)cc3C(=O)N([C@@H](C)CO)C[C@@H]2C)cc1,25,.,-2,106
COc1ccc(S(=O)(=O)Nc2ccc3c(c2)C(=O)N([C@@H](C)CO)C[C@@H](C)[C@H](CN(C)S(=O)(=O)c2ccc(OC)cc2)OCCCC[C@H](C)O3)cc1,-43,.,0,78
C[C@H](CO)N1C[C@H](C)[C@H](CN(C)S(=O)(=O)c2cccs2)OCCCC[C@H](C)Oc2ccc(NS(=O)(=O)c3ccc(F)cc3)cc2C1=O,.,.,-1,94
CCCC(=O)Nc1ccc2c(c1)OC[C@H](C)N(C(C)=O)C[C@@H](C)[C@H](OC)CN(C)C2=O,.,0,0,-33
COc1ccc(CN(C)C[C@@H]2Oc3c(NC(=O)c4ccc(-c5nccs5)cc4)cccc3C(=O)N([C@H](C)CO)C[C@H]2C)cc1,-84*,.,-1,16
CC1(C)CC[C@]2(C(=O)O[C@@H]3O[C@H](CO)[C@@H](O)[C@H](O)[C@H]3O)CC[C@]3(C)C(=CCC4[C@@]5(C)C[C@@H](O)[C@H](O)[C@@](C)(CO)C5CC[C@]43C)C2[C@@H]1O (stereo partly drawn),.,-1,.,.
C[C@@H]1CN([C@H](C)CO)S(=O)(=O)c2ccc(C#Cc3ccccc3)cc2O[C@@H]1CN(C)S(C)(=O)=O,-40,-1,-4,69
